Laboratory results published in ChEMBL document CHEMBL3244169, “(1-(3-(Phenothiazin-10-yl)propyl)-4-piperidinyl)phenylmethanones, a novel class of long-acting neuroleptic agents” (J Med Chem, 1978).
The source made the active and inactive calls. The rule behind the calls is not given here.

What was measured:
Mus musculus [1] = test: Neuroleptic activity in ip dosed ICR-DUB mouse assessed as survival administered 1 hr prior to d-amphetamine challenge measured after 24 hrs; format: functional
Mus musculus [2] = test: Neuroleptic activity in ip dosed ICR-DUB mouse assessed as survival administered 16 hrs prior to d-amphetamine challenge measured after 24 hrs; format: functional
Mus musculus [3] = test: Neuroleptic activity in ip dosed ICR-DUB mouse assessed as survival administered 2 days prior to d-amphetamine challenge measured after 24 hrs; format: functional
Mus musculus [4] = test: Neuroleptic activity in ip dosed ICR-DUB mouse assessed as survival administered 3 days prior to d-amphetamine challenge measured after 24 hrs; format: functional
Mus musculus [5] = test: Neuroleptic activity in mouse assessed as suppression of conditioned avoidance behavior by measuring mean correct responses level at 10 mg/kg, ip administered 8 hrs prior to electric shock challenge; format: functional; details: route intraperitoneal
Summary of the method: (§1)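 After 20 s a solenoid pushed each mouse back onto the grid, leaving 5 s to return and avoid the next shock. Trained mice reaching 90–100% correct avoidance (3–5 per group) received 10 mg/kg ip. Twenty trials were run before dosing and at intervals after. Percent correct avoidance per animal was averaged per group.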

Mus musculus [6] = test: Neuroleptic activity in mouse assessed as suppression of conditioned avoidance behavior by measuring mean correct responses level at 10 mg/kg, ip administered 1 day prior to electric shock challenge; format: functional; details: route intraperitoneal; summary of the method: as §1
Mus musculus [7] = test: Neuroleptic activity in mouse assessed as suppression of conditioned avoidance behavior by measuring mean correct responses level at 10 mg/kg, ip administered 2 days prior to electric shock challenge; format: functional; details: route intraperitoneal; summary of the method: as §1
Mus musculus [8] = test: Neuroleptic activity in mouse assessed as suppression of conditioned avoidance behavior by measuring mean correct responses level at 10 mg/kg, ip administered 3 days prior to electric shock challenge; format: functional; details: route intraperitoneal; summary of the method: as §1
Mus musculus [9] = test: Neuroleptic activity in mouse assessed as suppression of conditioned avoidance behavior by measuring mean correct responses level at 10 mg/kg, ip administered 4 days prior to electric shock challenge; format: functional; details: route intraperitoneal; summary of the method: as §1
Mus musculus [10] = test: Toxicity in ICR-DUB mouse assessed as grooming at 50 mg/kg, ip measured during first 24 hrs; format: organism-based; design: dose 50 mg/kg, route intraperitoneal; details: in vivo
Mus musculus [11] = test: Neuroleptic activity in mouse assessed as suppression of conditioned avoidance behavior by measuring mean correct responses level at 10 mg/kg, ip administered 4 hrs prior to electric shock challenge; format: functional; details: route intraperitoneal; summary of the method: as §1
Mus musculus [12] = test: Neuroleptic activity in ip dosed ICR-DUB mouse assessed as survival administered 4 days prior to d-amphetamine challenge measured after 24 hrs; format: functional
Mus musculus [13] = test: Neuroleptic activity in ip dosed ICR-DUB mouse assessed as survival administered 5 days prior to d-amphetamine challenge measured after 24 hrs; format: functional
Mus musculus [14] = test: Neuroleptic activity in ip dosed ICR-DUB mouse assessed as survival administered 6 days prior to d-amphetamine challenge measured after 24 hrs; format: functional
Mus musculus [15] = test: Neuroleptic activity in ip dosed ICR-DUB mouse assessed as survival administered 7 days prior to d-amphetamine challenge measured after 24 hrs; format: functional
Mus musculus [16] = test: Toxicity in ICR-DUB mouse assessed as CNS depression at 50 mg/kg, ip measured for 24 hrs; format: organism-based; design: dose 50 mg/kg, route intraperitoneal; details: in vivo
Mus musculus [17] = test: Toxicity in ICR-DUB mouse assessed as mild sedation at 50 mg/kg, ip measured for 6 days; format: organism-based; design: dose 50 mg/kg, route intraperitoneal; details: in vivo, 144 h
Mus musculus [18] = test: Toxicity in ICR-DUB mouse assessed as body weight loss at 50 mg/kg, ip; format: organism-based; design: dose 50 mg/kg, route intraperitoneal; details: in vivo
Mus musculus [19] = test: Toxicity in ICR-DUB mouse assessed as grooming at 50 mg/kg, ip; format: organism-based; design: dose 50 mg/kg, route intraperitoneal; details: in vivo
Mus musculus [20] = test: Neuroleptic activity in mouse assessed as suppression of conditioned avoidance behavior by measuring mean correct responses level at 10 mg/kg, ip administered immediately prior to electric shock challenge; format: functional; details: route intraperitoneal; summary of the method: as §1
Mus musculus [21] = test: Neuroleptic activity in mouse assessed as suppression of conditioned avoidance behavior by measuring mean correct responses level at 10 mg/kg, ip administered 1 hr prior to electric shock challenge; format: functional; details: route intraperitoneal; summary of the method: as §1
Mus musculus [22] = test: Neuroleptic activity in mouse assessed as suppression of conditioned avoidance behavior by measuring mean correct responses level at 10 mg/kg, ip administered 2 hrs prior to electric shock challenge; format: functional; details: route intraperitoneal; summary of the method: as §1
Mus musculus [23] = test: Neuroleptic activity in ip dosed ICR-DUB mouse assessed as survival administered 4 hrs prior to d-amphetamine challenge measured after 24 hrs; format: functional
Mus musculus [24] = test: Toxicity in ICR-DUB mouse assessed as depression at 60 mg/kg, ip measured for 5 days; format: organism-based; design: dose 60 mg/kg, route intraperitoneal; details: in vivo, 120 h
Mus musculus [25] = test: Toxicity in ICR-DUB mouse assessed as reduction in food intake at 60 mg/kg, ip; format: organism-based; design: dose 60 mg/kg, route intraperitoneal; details: in vivo
Mus musculus [26] = test: Toxicity in ICR-DUB mouse assessed as grooming of coat at 60 mg/kg, ip; format: organism-based; design: dose 60 mg/kg, route intraperitoneal; details: in vivo
Mus musculus [27] = test: Neuroleptic activity in mouse assessed as suppression of conditioned avoidance behavior by measuring mean correct responses level at 20 mg/kg, ip administered 7 days prior to electric shock challenge; format: functional, organism-based; design: dose 20 mg/kg

Row | SMILES | ED50 (Mus musculus [1]) | ED50 (Mus musculus [2]) | ED50 (Mus musculus [3]) | ED50 (Mus musculus [4]) | Activity (Mus musculus [5]) | Activity (Mus musculus [6]) | Activity (Mus musculus [7]) | Activity (Mus musculus [11]) | ED50 (Mus musculus [12]) | ED50 (Mus musculus [13]) | ED50 (Mus musculus [15]) | Activity (Mus musculus [20]) | Activity (Mus musculus [21]) | Activity (Mus musculus [22]) | ED50 (Mus musculus [23]) | also measured
1 | O=C(CCCN1CCC(O)(c2ccc(Cl)cc2)CC1)c1ccc(F)cc1 [HALOPERIDOL] | 0.09 mg/kg | 0.58 mg/kg | 16 mg/kg | Active | – | – | – | – | – | – | – | – | – | – | – | –
2 | O=C(O)/C=C/C(=O)O.O=C(c1ccc(F)cc1)C1CCN(CCCN2c3ccccc3Sc3ccc(C(F)(F)F)cc32)CC1 [DUOPERONE FUMARATE] | – | – | 4.7 mg/kg | 15.2 mg/kg | 45% | 58% | 58% | 80% | 27 mg/kg | 28.4 mg/kg | 45.5 mg/kg | 92% | 98% | 88% | – | Activity (Mus musculus [8]): 58%; Activity (Mus musculus [9]): 95%; Activity (Mus musculus [10]): Toxic; ED50 (Mus musculus [14]): 26.5 mg/kg; Activity (Mus musculus [16]): Toxic; Activity (Mus musculus [17]): Toxic; Activity (Mus musculus [18]): Non-toxic; Activity (Mus musculus [19]): Non-toxic
3 | O.O=C(O)/C=C/C(=O)O.O=C(c1ccc(F)cc1)C1CCN(CCCN2c3ccccc3Sc3ccccc32)CC1 | 0.94 mg/kg | 1.27 mg/kg | 12.1 mg/kg | > 50 mg/kg | 93% | 87% | 98% | 75% | – | – | inactive | 97% | 63% | 70% | 0.35 mg/kg | –
4 | O=C(O)/C=C/C(=O)O.O=C(c1ccc(F)cc1)C1CCN(CCCN2c3ccccc3Sc3ccc(Cl)cc32)CC1 | 0.17 mg/kg | 0.72 mg/kg | 4.6 mg/kg | 8.8 mg/kg | 40% | 57% | 95% | 32% | 20.9 mg/kg | > 60 mg/kg | inactive | 96% | 80% | 38% | 0.53 mg/kg | Activity (Mus musculus [24]): Toxic; Activity (Mus musculus [25]): Toxic; Activity (Mus musculus [26]): Toxic
5 | OC1(c2ccc(Cl)c(C(F)(F)F)c2)CCN(CCCC(c2ccc(F)cc2)c2ccc(F)cc2)CC1 [PENFLURIDOL] | 1.28 mg/kg | 1.52 mg/kg | 3 mg/kg | 17 mg/kg | – | – | – | – | 47.5 mg/kg | Active | – | – | – | – | 1.82 mg/kg | Activity (Mus musculus [27]): Active
6 | CC(=O)c1ccc2c(c1)N(CCCN1CCC(C(=O)c3ccc(F)cc3)CC1)c1ccccc1S2.O.O=C(O)/C=C/C(=O)O | – | – | 22.5 mg/kg | 17.5 mg/kg | 55% | 55% | 95% | 43% | > 64 mg/kg | 60 mg/kg | inactive | 95% | 73% | 61% | – | Activity (Mus musculus [8]): 100%
7 | O=C(c1ccc(Cl)c(Cl)c1)C1CCN(CCCN2c3ccccc3Sc3ccc(Cl)cc32)CC1 | > 16 mg/kg | – | – | – | 95% | 93% | – | 92% | – | – | inactive | 97% | 97% | 97% | – | –
8 | CN(C)CCCN1c2ccccc2Sc2ccc(Cl)cc21 [CHLORPROMAZINE] | 0.28 mg/kg | 3.65 mg/kg | > 32 mg/kg | Active | 72% | 88% | 95% | 37% | – | – | – | 96% | 42% | 28% | – | –
